These results are taken from PMC2266618 (The Journal of General Physiology, 2005).

One assay has as its target T1, homomeric ASIC1a (Rattus norvegicus, UniProt P55926).
T1 sequence (P55926 1-526): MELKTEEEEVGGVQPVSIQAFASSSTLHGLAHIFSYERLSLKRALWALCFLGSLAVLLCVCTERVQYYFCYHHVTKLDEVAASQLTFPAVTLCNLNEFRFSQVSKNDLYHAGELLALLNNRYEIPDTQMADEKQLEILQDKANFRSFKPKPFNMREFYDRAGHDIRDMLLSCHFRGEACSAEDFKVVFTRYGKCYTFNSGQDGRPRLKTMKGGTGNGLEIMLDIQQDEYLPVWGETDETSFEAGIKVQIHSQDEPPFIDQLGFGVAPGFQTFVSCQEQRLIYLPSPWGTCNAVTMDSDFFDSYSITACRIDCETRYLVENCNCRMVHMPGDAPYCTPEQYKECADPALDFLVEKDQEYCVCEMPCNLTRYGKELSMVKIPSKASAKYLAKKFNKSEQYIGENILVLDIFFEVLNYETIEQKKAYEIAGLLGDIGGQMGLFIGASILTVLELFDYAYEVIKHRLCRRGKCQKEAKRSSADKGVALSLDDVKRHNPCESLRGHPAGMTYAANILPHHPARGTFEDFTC
Description: Direct opening of ASIC1a channels by PcTx1. The class given is cell-based. Conditions: 100 μM amiloride. The method, boiled down:
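Rat ASIC1a cRNA (0.01 ng) injected into stage V-VI Xenopus oocytes, kept 2-4 d in OR-2 (pH 7.3); whole-cell currents at -70 mV. The conditioning solution was switched from 1.8 to 0.1 mM Ca2+ (with 0.1 mM flufenamic acid) at pH 7.35, together with 100 nM test peptide toxin in 0.05% BSA. The transient inward current was tested with 100 µM amiloride.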

The test system of the next assay is ASIC1a. The conditions noted are these: ref Diochot et al., 2004; cited from earlier work.
The next assay concerns ASIC3. The conditions noted are these: ref Diochot et al., 2004, cited from earlier work.

With `N=C(N)NC(=O)c1nc(Cl)c(N)nc1N` [amiloride], the “block of PcTx1-elicited currents by amiloride” value at homomeric ASIC1a (100 nM PcTx1 coapplied with pH 7.1, n = 3) is recorded as “could be blocked”; on homomeric ASIC1a (100 nM PcTx1 with 0.1 mM Ca2+ at pH 7.35, n = 4), “could be blocked”.

As to APETx2, the “inhibition of ASIC1a” value in the assay with ASIC1a is “does not inhibit”. The “inhibition of ASIC3” value in the assay on ASIC3 (inhibition during steady state (at pH 7.4)) was “inhibits”. For the same compound, the “affinity of the interaction with ASIC3” value in the assay with ASIC3 is “nanomolar affinity”.
